Screening results deposited in PubChem BioAssay by several laboratories.
Sampled rows, rich in hits. Any-hit rate of the full collection: about 1.7%.
Rpn11 inh – inhibitors of human proteasome Rpn11 | 360,000 tested, 0.59% active | inhibition, % at 20 µM | O00487 | human 26S proteasome, Ub4-pepOG fluorescence polarization; 20S core pre-blocked with epoxomicin;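 active = inhibition at 20 µM, scaled to each plate's controls, above about 33%, limit read from the data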
PLCb3 inh – blocks human PLC-beta3 enzyme activity. inhibition, % at 12.2 µM. Q01970. 370,000 tested, 0.18% active. Purified PLC-beta3, fluorogenic substrate, fluorescence; in the data active = inhibition above about 11%;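 also: 0% = median of compound wells on plate and 100% = full blocker control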
UCH37 inh – human UCH37 deubiquitinating enzyme inhibition | Q9Y5K5 | purified proteasome/UCH37, Ub-AMC cleavage fluorescence | inhibition, % (test concentration not listed) | 330,000 tested, 0.33% active;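 active = mean inhibition over replicate wells above about 20%, limit read from the data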;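 also: 0% = compound-free wells with enzyme and 100% = wells lacking proteasome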
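Reagent: Ub-AMC substrate; assay system: Proteasome-associated human UCH37 deubiquitinase; controls: no-proteasome and no-compound wells; read-out: % inhibition of Ub-AMC cleavage fluorescence; timing: 30 min preincubation with enzyme, 25 min cleavage at room temperature; signal: AMC fluorescence from Ub-AMC cleavage, excitation 355 nm, emission 460 nm; buffer or medium: Tris-HCl pH 7.4 plus ovalbumin, ATP-MgCl2, DTT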
PLCg1 inh – blocks human PLC-gamma1 enzyme activity. P19174. inhibition, % at 12.2 µM. 370,000 tested, 0.84% active. purified PLC-gamma1, fluorogenic substrate, fluorescence; in the data active = inhibition above about 9.5%
Rpn11 confirm – confirmation of human proteasome Rpn11 inhibitors; shares compounds with Rpn11 inh; purified human 26S proteasome, Ub4-pepOG fluorescence polarization; proteasome pretreated with epoxomicin; inhibition, % at 20 µM; 1,900 tested, 29% active; AID 602318
MMP-2 counter – counter-screen for RPN11 inhibitors: inhibition of human MMP-2; shares compounds with Rpn11 inh; recombinant MMP-2, FRET peptide cleavage fluorescence; inhibition, % at 20 µM; 1,900 tested, 4% active; AID 602330;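 also: human MMP-2 activated beforehand with APMA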
Target sequence (P08253 whole entry, looked up): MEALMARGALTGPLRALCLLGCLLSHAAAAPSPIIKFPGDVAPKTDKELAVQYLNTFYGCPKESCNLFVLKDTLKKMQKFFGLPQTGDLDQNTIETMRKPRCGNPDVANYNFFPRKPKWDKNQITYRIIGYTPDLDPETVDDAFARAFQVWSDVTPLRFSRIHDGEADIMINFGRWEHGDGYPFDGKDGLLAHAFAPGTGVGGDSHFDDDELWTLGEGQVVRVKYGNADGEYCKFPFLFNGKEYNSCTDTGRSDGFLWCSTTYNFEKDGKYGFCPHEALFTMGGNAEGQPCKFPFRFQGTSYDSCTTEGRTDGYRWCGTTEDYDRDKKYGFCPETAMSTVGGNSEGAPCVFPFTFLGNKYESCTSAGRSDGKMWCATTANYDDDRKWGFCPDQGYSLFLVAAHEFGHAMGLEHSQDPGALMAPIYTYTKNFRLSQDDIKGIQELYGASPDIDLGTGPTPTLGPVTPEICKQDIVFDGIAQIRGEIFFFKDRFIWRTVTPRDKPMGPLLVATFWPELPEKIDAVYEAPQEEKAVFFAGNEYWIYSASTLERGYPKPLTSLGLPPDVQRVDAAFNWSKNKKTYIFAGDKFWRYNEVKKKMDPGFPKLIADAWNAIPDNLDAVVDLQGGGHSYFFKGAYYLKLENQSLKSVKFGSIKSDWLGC
Thrombin inh – counter-screen for RPN11 inhibitors: inhibition of bovine thrombin; shares compounds with Rpn11 inh; bovine thrombin cleavage of Ub4-pepOG, fluorescence polarization; inhibition, % at 20 µM; 1,900 tested, 13% active;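 active = mean inhibition at least 40% at 20 µM, or signal 3 deviations below plate average, so some actives read negative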;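 also: plate controls were thrombin with DMSO for no effect and buffer wells lacking thrombin for full effect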
* hit, by the source's call; i = inactive; · = not tested or not shown; + = active, no number. Rule as the data show it, unless noted: active = inhibition above about 40%; inactive = the rest.

SMILES	Rpn11 inh	PLCb3 inh	UCH37 inh	PLCg1 inh	Rpn11 confirm	MMP-2 counter	Thrombin inh
CNC(=O)/C(C#N)=C/c1c(N2CCN(c3ccc(OC)cc3)CC2)nc2c(C)cccn2c1=O	55.7*	-44.2	5.0	-21.6	-16.7	-57.0	9.4
O=[N+]([O-])c1cccc(/C=N/Nc2ccccn2)c1	-3.3	2.2	·	1.0	·	·	·
CN1/C(=C\P(=O)(N(C)C)N(C)C)C(C)(C)c2ccccc21	59.9*	-4.4	3.1	-6.2	32.5	-17.9	22.1
CSCCC(NC(=O)c1ccco1)C(=O)OC(C)C(=O)NC(=O)NC1CCCCC1 (stereo not drawn)	94.8*	1.7	0.9	1.6	-3.4	5.6	-0.2
COc1ccc(OC)c(C=NNC(=O)CSc2nnc(C)n2-c2ccccc2)c1	·	·	-33.8	·	·	·	·
CC(=O)c1sc2nc(CSc3nncn3C)[nH]c(=O)c2c1C	44.4*	-12.0	2.3	-4.4	4.0	-74.0	7.7
CCOC(=O)C1=C(C)N=c2sc(=Cc3ccc(OCC(=O)O)cc3)c(=O)n2C1c1ccc(F)cc1 (stereo not drawn)	·	·	11.3	·	·	·	·
Cc1onc(-c2ccccc2)c1C(=O)NN=Cc1cc(Br)c(Br)o1	·	·	0.7	·	·	·	·
NC(=O)NN=Cc1ccc(-n2nncc2-c2ccc(Cl)cc2)cc1	·	·	3.0	·	·	·	·
O=C(NN=Cc1cccc(Br)c1)c1ccccc1-n1cccc1	·	·	2.4	·	·	·	·
O=C(COc1ccccc1)NC(=S)Nc1ccc(Br)cn1	-2.8	-4.7	1.2	-0.2	·	·	·
O=C(Nc1ccc(N2CCOCC2)c2nonc12)C1CCCC1	0.4	-2.1	1.3	-0.8	·	·	·
Cn1c(CO)cnc1SCc1ccc(Cl)cc1	106.9*	8.5	1.4	6.8	-11.8	-47.1	-6.5
CN1/C(=C\C(=S)NC(=O)c2ccccc2Cl)C(C)(C)c2ccccc21	86.5*	-9.9	5.2	-13.1	10.6	42.4*	-6.0
C/C(=N\Nc1nc(-c2cc(C)ccc2C)cs1)c1cc2c(ccc3ccccc32)oc1=O	46.5*	-150.0	·	-242.0	14.4	-11.8	-8.5
CC(=NNS(=O)(=O)c1ccc(C)cc1)c1c(O)c2ccccc2oc1=O	·	·	10.4	·	·	·	·
COc1ccc(NC(C)=O)c2nc(C)c(C)nc12	1.6	-1.4	7.5	-2.5	·	·	·
CCOc1ccc(NC(=S)Nc2ccc3nsnc3c2)cc1	4.3	-125.3	13.9	-92.4	·	·	·
CC(=O)Nc1ccc(-c2ccnc3c2CC(C)(C(=O)Nc2ccccc2)O3)cc1 (stereo not drawn)	5.7	1.7	·	-0.1	·	·	·
O=C(Nc1ccncc1)c1ccc(S(=O)(=O)Nc2ccccc2)cc1	-0.1	-4.7	-0.8	2.1	·	·	·
CSc1nsc(/C=C/Nc2ccc(F)cc2)c1C#N	64.4*	-37.9	2.7	-36.0	28.4	-36.6	16.1
CCCN1C(=O)/C(=C/c2c(NCCCOC(C)C)nc3c(C)cccn3c2=O)SC1=S	109.7*	·	5.1	·	83.5*	-20.8	48.5*
Cc1ccc(S(=O)(=O)Nc2nc(C)cc(NN=Cc3ccc(O)cc3)n2)cc1	·	·	6.4	·	·	·	·
O=c1/c(=C\c2ccc(O)cc2)sc2n1C(c1ccccc1)C(c1ccccc1)=NN=2 (stereo not drawn)	80.6*	-46.4	·	-38.5	95.5*	11.1	85.7*
COc1ccc(NC(=O)c2cc(OC)c(OC)cc2OC)c(S(=O)(=O)N2CCOCC2)c1	161.2*	-1.1	3.2	2.2	-2.5	6.2	-3.2
SMILES	Rpn11 inh	PLCb3 inh	UCH37 inh	PLCg1 inh	Rpn11 confirm	MMP-2 counter	Thrombin inh
CC(C)n1ncc2c(C(=O)Nc3ccc(S(N)(=O)=O)cc3)cc(C3CC3)nc21	78.8*	-11.8	-11.9	-3.7	90.3*	-71.6	13.8
Cc1cccn2c(=O)c3cc(C(N)=S)c(=N)n(CCCN4CCOCC4)c3nc12	51.2*	-221.8	-11.7	-143.3	4.4	49.2*	-2.8
O=C(N/N=C/c1cc(Br)c(O)c(Br)c1)c1cc2c(ccc3ccccc32)o1	73.9*	i	·	i	59.0*	-6.4	138.9*
Nc1cccc2c(O)cc(S(=O)(=O)O)cc12	-40.3	·	-291.8	·	·	·	·
CN(C(=O)COc1ccc2c(-c3ccccc3)cc(=O)oc2c1)C1CCS(=O)(=O)C1 (stereo not drawn)	58.3*	-16.8	3.3	-3.6	5.5	-0.8	7.3
COc1ccccc1N1CCN(N=Cc2ccc(OC)c(OC)c2OC)CC1	·	·	2.0	·	·	·	·
CS(=O)(=O)Nc1ccc(C2=NN(S(C)(=O)=O)C(c3ccccc3)C2)cc1 (stereo not drawn)	1.0	-28.8	-108.2	-21.5	·	·	·
Cn1c(=O)c2ncn(CC(=O)Nc3ccc4c5c(cccc35)CC4)c2n(C)c1=O	51.5*	-26.1	2.8	-20.5	34.1	-12.1	19.0
Cc1nnc(SCc2cc(=O)[nH]c(N3CCN(C)CC3)n2)s1	-10.4	3.4	0.0	-1.7	·	·	·
CCN(CC)c1ccc(N2C(=O)CSC2=S)cc1	50.8*	-17.8	2.5	-6.9	-2.6	60.9*	-22.3
Cc1cc(N2CCCC2)ccc1/C=C1/C(=O)N(C)C(=S)N1C	43.3*	-0.8	·	-1.9	30.2	-9.2	27.7
O=C(Nc1nc2nc(-c3ccccc3)cc(=O)n2[nH]1)c1ccccc1	2.7	0.3	1.0	-0.9	·	·	·
Cc1cc(Cl)ccc1OCC(=O)N1CC(C)CC(C)C1 (stereo not drawn)	-4.3	2.6	0.8	0.5	·	·	·
CC(C)(C)c1ccc(C=NNc2nncn2N)cc1	·	·	2.5	·	·	·	·
COc1ccc(C(=O)Nc2ccc(C(=O)Nc3cccnc3)cc2)cc1	106.5*	0.1	3.7	-1.0	38.6	-272.7	-2.2
C/C(Cl)=C\Cn1c(N2CCCCCC2)nc2c1c(=O)n(C)c(=O)n2C	-1.1	4.5	3.0	3.8	·	·	·
Cc1ccc(C=c2sc3nc(-c4ccccc4Br)nn3c2=O)o1	·	·	9.3	·	·	·	·
Cc1cc2nc(/C=C/c3nc4cc(C)c(C)cc4[nH]3)[nH]c2cc1C	56.5*	-367.1	·	-285.4	3.8	-5.3	-29.9
Cc1c2cnn(CC(=O)Nc3c(F)c(F)cc(F)c3F)c(=O)c2c(C)n1Cc1ccccc1F	85.6*	-1.4	-1.7	-4.2	133.9*	24.5	22.4
CN1C(=O)CC(c2cn(Cc3ccccc3)c3ccccc23)C1=O (stereo not drawn)	54.1*	-27.3	4.0	-13.6	20.5	-28.0	23.2
CC(C)OC(=O)Cn1nnc(-c2ccccc2)n1	-9.9	2.1	3.0	-1.5	·	·	·
Cc1[nH]n(-c2nc(-c3ccc(Cl)cc3)cs2)c(=O)c1N=Nc1ccc(O)cc1	42.2*	-2.1	·	-0.6	-4.7	-23.7	-3.0
O=[N+]([O-])c1ccc(Sc2cccc3cccnc23)c([N+](=O)[O-])c1	70.9*	-4.9	8.1	-3.3	56.7*	-11.3	-0.4
CC(C)COc1ccc(-c2nn(-c3ccccc3)cc2/C=C2/SC(=S)N(CC(=O)O)C2=O)cc1	49.1*	-25.1	21.9*	-17.9	40.6*	-22.6	48.8*
